Results from ChEMBL document CHEMBL3774315, “Discovery of new low-molecular-weight p53-Mdmx disruptors and their anti-cancer activities” (Bioorg Med Chem, 2016).
Calls of active or inactive are those of the source. The rule behind the calls is not given here.

What was measured:
[1] = target: Tumour suppressor p53/oncoprotein Mdm2 (Homo sapiens, UniProt P04637+Q00987); experiment: Inhibition of Flag-tagged p53/GST-tagged Mdm2 (unknown origin) expressed in Escherichia coli BL21 after 1 hr by ELISA microplate reader method
Chain of Tumour suppressor p53/oncoprotein Mdm2 (P04637 whole entry): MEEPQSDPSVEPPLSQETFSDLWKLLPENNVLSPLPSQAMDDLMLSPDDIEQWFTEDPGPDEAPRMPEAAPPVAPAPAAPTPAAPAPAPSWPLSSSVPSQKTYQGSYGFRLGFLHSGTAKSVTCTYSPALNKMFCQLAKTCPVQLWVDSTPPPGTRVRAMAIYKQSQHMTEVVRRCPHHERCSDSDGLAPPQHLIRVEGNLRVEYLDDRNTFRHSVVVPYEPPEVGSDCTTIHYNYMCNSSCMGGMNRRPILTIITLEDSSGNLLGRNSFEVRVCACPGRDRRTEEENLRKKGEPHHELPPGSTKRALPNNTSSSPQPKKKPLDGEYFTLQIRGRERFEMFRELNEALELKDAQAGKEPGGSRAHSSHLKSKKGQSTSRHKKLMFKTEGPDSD
Chain of Tumour suppressor p53/oncoprotein Mdm2 (Q00987 whole entry): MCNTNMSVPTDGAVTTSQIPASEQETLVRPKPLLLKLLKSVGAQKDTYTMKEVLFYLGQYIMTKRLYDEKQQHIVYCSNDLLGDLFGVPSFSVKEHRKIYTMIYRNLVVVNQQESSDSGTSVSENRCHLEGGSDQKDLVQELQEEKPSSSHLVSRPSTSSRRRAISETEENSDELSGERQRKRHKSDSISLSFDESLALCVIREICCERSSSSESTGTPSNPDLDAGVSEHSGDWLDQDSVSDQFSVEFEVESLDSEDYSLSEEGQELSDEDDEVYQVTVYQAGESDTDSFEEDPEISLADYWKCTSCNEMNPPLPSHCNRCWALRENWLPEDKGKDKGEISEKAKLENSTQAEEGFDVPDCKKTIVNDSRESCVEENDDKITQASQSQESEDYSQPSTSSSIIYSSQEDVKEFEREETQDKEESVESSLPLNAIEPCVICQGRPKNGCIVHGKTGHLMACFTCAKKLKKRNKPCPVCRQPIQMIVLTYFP

[2] = target: Tumour suppressor protein p53/Mdm4 (Homo sapiens, UniProt O15151+P04637); experiment: Inhibition of Flag-tagged p53/GST-tagged Mdmx (unknown origin) expressed in Escherichia coli BL21 after 1 hr by ELISA microplate reader method
Chain of Tumour suppressor protein p53/Mdm4 (P04637 whole entry): as the sequence (P04637 whole entry) above
Chain of Tumour suppressor protein p53/Mdm4 (O15151 whole entry): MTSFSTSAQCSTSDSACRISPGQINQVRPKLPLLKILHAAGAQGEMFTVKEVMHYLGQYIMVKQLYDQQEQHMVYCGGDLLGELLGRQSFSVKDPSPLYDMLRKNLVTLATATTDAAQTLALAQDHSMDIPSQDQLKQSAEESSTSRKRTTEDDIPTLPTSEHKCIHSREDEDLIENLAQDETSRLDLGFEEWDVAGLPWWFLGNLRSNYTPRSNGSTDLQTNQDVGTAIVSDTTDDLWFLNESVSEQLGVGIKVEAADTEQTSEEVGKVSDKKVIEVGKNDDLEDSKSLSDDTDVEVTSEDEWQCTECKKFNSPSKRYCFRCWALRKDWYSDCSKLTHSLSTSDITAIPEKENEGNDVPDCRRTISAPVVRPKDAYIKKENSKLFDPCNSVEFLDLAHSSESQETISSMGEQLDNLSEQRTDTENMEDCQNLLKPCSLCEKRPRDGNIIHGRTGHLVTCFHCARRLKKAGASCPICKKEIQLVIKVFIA

[3] = target: Cellular tumor antigen p53/Death-associated protein kinase 1 (Homo sapiens, UniProt P04637+P53355); experiment: Inhibition of Flag-tagged p53/GST-tagged DAPK1 (unknown origin) expressed in Escherichia coli BL21 after 1 hr by ELISA microplate reader method
Chain of Cellular tumor antigen p53/Death-associated protein kinase 1 (P04637 whole entry): as the sequence (P04637 whole entry) above
Chain of Cellular tumor antigen p53/Death-associated protein kinase 1 (P53355 whole entry): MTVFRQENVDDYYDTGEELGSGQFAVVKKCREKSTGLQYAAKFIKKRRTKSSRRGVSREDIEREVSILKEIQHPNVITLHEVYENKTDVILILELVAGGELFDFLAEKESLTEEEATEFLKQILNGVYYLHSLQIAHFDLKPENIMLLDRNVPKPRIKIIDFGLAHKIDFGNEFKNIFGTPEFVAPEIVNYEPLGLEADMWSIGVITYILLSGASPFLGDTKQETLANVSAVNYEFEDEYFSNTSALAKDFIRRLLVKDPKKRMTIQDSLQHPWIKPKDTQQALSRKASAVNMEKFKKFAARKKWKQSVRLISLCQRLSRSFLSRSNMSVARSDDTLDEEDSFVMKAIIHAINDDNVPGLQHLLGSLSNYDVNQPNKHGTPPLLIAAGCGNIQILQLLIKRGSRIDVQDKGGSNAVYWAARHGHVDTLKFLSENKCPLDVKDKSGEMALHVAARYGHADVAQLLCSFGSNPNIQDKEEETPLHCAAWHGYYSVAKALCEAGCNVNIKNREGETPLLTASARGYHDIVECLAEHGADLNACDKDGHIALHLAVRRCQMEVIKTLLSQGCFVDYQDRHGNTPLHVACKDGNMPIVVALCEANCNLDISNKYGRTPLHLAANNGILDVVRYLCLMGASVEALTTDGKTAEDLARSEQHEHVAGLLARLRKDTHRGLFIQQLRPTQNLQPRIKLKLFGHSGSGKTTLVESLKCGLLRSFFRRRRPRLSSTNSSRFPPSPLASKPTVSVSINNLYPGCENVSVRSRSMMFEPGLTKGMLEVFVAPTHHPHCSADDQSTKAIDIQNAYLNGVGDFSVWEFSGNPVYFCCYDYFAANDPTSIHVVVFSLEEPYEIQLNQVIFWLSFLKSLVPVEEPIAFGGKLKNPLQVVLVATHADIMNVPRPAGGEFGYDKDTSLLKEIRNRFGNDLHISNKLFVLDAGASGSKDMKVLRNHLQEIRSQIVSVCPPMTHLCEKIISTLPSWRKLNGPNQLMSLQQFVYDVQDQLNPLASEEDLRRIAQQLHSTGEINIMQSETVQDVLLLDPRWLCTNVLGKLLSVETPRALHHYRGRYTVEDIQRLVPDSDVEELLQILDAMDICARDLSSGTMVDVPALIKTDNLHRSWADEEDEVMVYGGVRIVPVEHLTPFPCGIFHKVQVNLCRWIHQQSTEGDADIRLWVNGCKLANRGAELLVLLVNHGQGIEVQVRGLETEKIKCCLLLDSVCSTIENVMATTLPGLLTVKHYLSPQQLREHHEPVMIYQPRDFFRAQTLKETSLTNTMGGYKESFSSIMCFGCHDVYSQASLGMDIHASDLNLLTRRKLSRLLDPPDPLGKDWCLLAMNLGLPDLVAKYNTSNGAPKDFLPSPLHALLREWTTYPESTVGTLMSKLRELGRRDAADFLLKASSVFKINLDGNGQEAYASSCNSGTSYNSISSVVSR

[4] = target: Cellular tumor antigen p53/Peptidyl-prolyl cis-trans isomerase D (Homo sapiens, UniProt P04637+Q08752); experiment: Inhibition of Flag-tagged p53/GST-tagged PPID (unknown origin) expressed in Escherichia coli BL21 after 1 hr by ELISA microplate reader method
Chain of Cellular tumor antigen p53/Peptidyl-prolyl cis-trans isomerase D (P04637 whole entry): as the sequence (P04637 whole entry) above
Chain of Cellular tumor antigen p53/Peptidyl-prolyl cis-trans isomerase D (Q08752 whole entry): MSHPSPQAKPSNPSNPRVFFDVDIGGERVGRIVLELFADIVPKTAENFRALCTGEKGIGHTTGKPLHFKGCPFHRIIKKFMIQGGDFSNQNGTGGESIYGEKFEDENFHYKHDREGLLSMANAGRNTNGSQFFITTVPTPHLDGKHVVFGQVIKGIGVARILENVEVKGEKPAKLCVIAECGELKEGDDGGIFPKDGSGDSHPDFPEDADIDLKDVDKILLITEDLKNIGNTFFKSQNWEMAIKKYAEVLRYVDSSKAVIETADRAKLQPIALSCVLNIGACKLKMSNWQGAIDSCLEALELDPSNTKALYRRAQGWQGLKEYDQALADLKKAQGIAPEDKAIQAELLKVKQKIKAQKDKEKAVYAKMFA

MCF7 [5] = experiment: Cytotoxicity against human MCF7 cells expressing WT p53 and Mdmx assessed as growth inhibition after 48 hrs by crystal violet staining based spectrophotometry; assay type: functional, cell-based
Procedure, shortened: (§1)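 Cells seeded at 2 × 10^4 per well and held 24 h at 37 °C in 5% CO2. Serial dilutions (0, 10, 15, 20, 25 or 30 µM) then added for 48 h. Cells stained 15 min with crystal violet (0.75% dye, 0.25% NaCl, 1.75% formaldehyde, 50% EtOH) and read at 600 nm. Viability is expressed as percent of untreated control.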

A-427 = experiment: Cytotoxicity against human A427 cells expressing WT p53 and Mdmx assessed as growth inhibition after 48 hrs by crystal violet staining based spectrophotometry; assay type: functional, cell-based; procedure, shortened: as §1
HCT-116 = experiment: Cytotoxicity against human HCT116 cells expressing WT p53 and Mdmx assessed as growth inhibition after 48 hrs by crystal violet staining based spectrophotometry; assay type: functional, cell-based; procedure, shortened: as §1
A-431 = experiment: Cytotoxicity against human A431 cells expressing mutant p53 assessed as growth inhibition after 48 hrs by crystal violet staining based spectrophotometry; assay type: functional, cell-based; procedure, shortened: as §1
MDA-MB-468 = experiment: Cytotoxicity against human MDA-MB-468 cells expressing mutant p53 assessed as growth inhibition after 48 hrs by crystal violet staining based spectrophotometry; assay type: functional, cell-based; procedure, shortened: as §1
MCF7 [6] = experiment: Upregulation of p53 in human MCF7 cells after 24 hrs by Western blot analysis; assay type: functional, cell-based
Procedure, shortened: (§2)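 MCF-7 cells plated at 1.0 × 10^6 per 60-mm dish, grown 24 h, washed and given fresh medium for another 24 h. Treated with compound or 0.1% DMSO for 24 or 48 h. Floating and adherent cells lysed in Tris/NaCl/EDTA/EGTA/NP-40 buffer with Na3VO4, NaF, DTT, PMSF and protease inhibitors. 10 µg protein separated by SDS-PAGE, probed with primary antibodies at 1:1000, detected by ECL chemiluminescence.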

MCF7 [7] = experiment: Upregulation of p21 in human MCF7 cells after 24 hrs by Western blot analysis; assay type: functional, cell-based; procedure, shortened: as §2
MCF7 [8] = experiment: Upregulation of Mdm2 in human MCF7 cells after 24 hrs by Western blot analysis; assay type: functional, cell-based; procedure, shortened: as §2
IMR-32 = experiment: Increase in p53 expression in human IMR32 cells nuclei after 24 hrs by DAPI staining based immunofluorescence microscopy; assay type: functional, cell-based
Procedure, shortened: (§3)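 Cells seeded at 3.0 × 10^4/mL in chamber slides and grown 24 h, then exposed to 10 µM sample for a further 24 h. Fixed in 3% paraformaldehyde (25 °C, 30 min), permeabilized with 0.05% Triton X-100 and blocked with 3% BSA. Stained with anti-p53 (1:50, overnight, 4 °C) and an Alexa 488 secondary (1:200, 30 min). Nuclei counterstained with DAPI; examined by fluorescence/confocal microscopy.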

MCF7 [9] = experiment: Increase in p53 expression in human MCF7 cells nuclei after 24 hrs by DAPI staining based immunofluorescence microscopy; assay type: functional, cell-based; procedure, shortened: as §3
[10] = Antitumor activity against human HCT116 cells xenografted in nude BALB/c mouse assessed as decrease in tumor growth at 100 mg/kg/day, po administered every other day until day 38 and measured on day 40; assay type: functional; conditions: HCT-116, po
Procedure, shortened: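 Female BALB/c-nu/nu mice, 6 weeks old, given HCT116 cells (1.5 × 10^6 in 100 µL Matrigel) subcutaneously in the back. Once tumours reached 70–143 mm3, drug (2.0 mg/200 µL) or vehicle (0.1% Tween 80, 200 µL) was given orally every other day to day 38. Tumour length/width and body weight were tracked. Result expressed as mean treated tumour volume as % of control mean.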

Mus musculus [11] = experiment: Toxicity in human HCT116 cells xenografted nude BALB/c mouse assessed as body weight loss at 100 mg/kg/day, po administered every other day until day 38 and measured on day 40; assay type: organism-based, HCT-116; conditions: in vivo
Procedure, shortened: (§4)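 HCT116 cells (1.5 × 10^6 per 100 µL Matrigel) injected s.c. into the backs of 6-week-old female BALB/c-nu/nu mice. Once tumors reached 70–143 mm3, compound (2.0 or 3.0 mg/200 µL) or vehicle (0.1% Tween 80, 200 µL) was given orally every other day until day 38. n = 6 or 9 treated, 7 control. Tumor length, width and body weight were monitored. Activity is mean treated tumor volume as a percentage of control.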

Mus musculus [12] = experiment: Upregulation of Mdm2 protein expression in human HCT116 cells xenografted nude BALB/c mouse tumors at 150 mg/kg/day, po administered every other day until day 38 and measured on day 40 by Western blot analysis; assay type: functional, organism-based; conditions: HCT-116
Procedure, shortened: (§5)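 Tumors excised at day 40 from orally dosed HCT116-xenograft nude mice, frozen in liquid nitrogen, ground and suspended in lysis buffer, then spun at 15,000 × g at 4 °C. 10 µg protein (measured by BCA) run on SDS-PAGE, blotted to PVDF and probed for p53, Mdm2, p21 and cleaved caspase 3 (1:1000) or full-length caspase 3 (3:1000). ECL detection.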

Mus musculus [13] = experiment: Upregulation of p53 protein expression in human HCT116 cells xenografted nude BALB/c mouse tumors at 150 mg/kg/day, po administered every other day until day 38 and measured on day 40 by Western blot analysis; assay type: functional, organism-based; conditions: HCT-116; procedure, shortened: as §5
Mus musculus [14] = experiment: Upregulation of p21 protein expression in human HCT116 cells xenografted nude BALB/c mouse tumors at 150 mg/kg/day, po administered every other day until day 38 and measured on day 40 by Western blot analysis; assay type: functional, organism-based; conditions: HCT-116; procedure, shortened: as §5
Mus musculus [15] = experiment: Induction of apoptosis in human HCT116 cells xenografted nude BALB/c mouse tumors assessed as upregulation of caspase-3 protein expression at 150 mg/kg/day, po administered every other day until day 38 and measured on day 40 by Western blot analysis; assay type: functional, organism-based; conditions: HCT-116; procedure, shortened: as §5
Mus musculus [16] = experiment: Induction of apoptosis in human HCT116 cells xenografted nude BALB/c mouse tumors at 100 to 150 mg/kg/day, po administered every other day until day 38 and measured on day 40 by TUNEL assay; assay type: functional, organism-based; conditions: HCT-116
Procedure, shortened: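 Tumor sections from orally dosed HCT116-xenograft nude mice underwent TUNEL staining, performed by an outside service. TUNEL-positive cells were counted as a percentage of all cells over eight fields at ×20 magnification.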

Mus musculus [17] = experiment: Toxicity in human HCT116 cells xenografted nude BALB/c mouse assessed as body weight loss at 150 mg/kg/day, po administered every other day until day 38 and measured on day 40; assay type: organism-based, HCT-116; conditions: in vivo; procedure, shortened: as §4
[18] = Cytotoxicity against human TIG7 cells expressing wild-type p53 assessed as growth inhibition after 48 hrs by crystal violet staining based spectrophotometry; conditions: tig7, 48 h

Molecule `CC(C)C(=O)Sc1ccccc1NC(=O)c1ccccc1` has an IC50 [1] of 14.6 µM, an IC50 [2] of 4.6 µM and an IC50 [3] of over 25 µM. It also gave an IC50 [4] of over 25 µM.

`CC(C)C(=O)Nc1ccccc1SC(=O)C(C)C` gave an IC50 [1] of 13.1 µM, an IC50 [2] of 1.5 µM and an IC50 [3] of over 25 µM. The IC50 [4] was over 25 µM, the “growth inhibition (GI)” value (MCF7 [5]) was “Dose-dependent effect” and the “growth inhibition (GI)” value (A-427) was “Dose-dependent effect”. The “growth inhibition (GI)” value (HCT-116) was “Dose-dependent effect”, the “growth inhibition (GI)” value (A-431) was “Active” and the “growth inhibition (GI)” value (MDA-MB-468) was “Active”. For the same molecule, the Activity (MCF7 [6]) was “Dose-dependent effect”, the Activity (MCF7 [7]) was “Dose-dependent effect” and the Activity (MCF7 [8]) was “Dose-dependent effect”. The Activity (IMR-32) was “Active”, the Activity (MCF7 [9]) was “Active” and the T/C % at 100 mg/kg/day [10] was 49%. For the same molecule, the Activity (Mus musculus [11]) was “Non-toxic”, the Activity (Mus musculus [12]) was “Active” and the Activity (Mus musculus [13]) was “Active”. The Activity (Mus musculus [14]) was “Active”, the Activity (Mus musculus [15]) was “Active” and the Activity (Mus musculus [16]) was “Dose-dependent effect”. For the same molecule, the Activity (Mus musculus [17]) was “Non-toxic” and the Activity [18] was “Toxic”.

Molecule `CC(C)C(=O)Nc1ccccc1S` has an IC50 [1] of over 25 µM, an IC50 [2] of 6.3 µM and an IC50 [3] of over 25 µM. For the same molecule, the IC50 [4] was over 25 µM, the “growth inhibition (GI)” value (MCF7 [5]) was “Active” and the “growth inhibition (GI)” value (A-427) was “Active”. For the same molecule, the “growth inhibition (GI)” value (HCT-116) was “Active”, the “growth inhibition (GI)” value (A-431) was “Active” and the “growth inhibition (GI)” value (MDA-MB-468) was “Active”.

With `CCCCCCCC(=O)Nc1ccccc1S` the IC50 [1] was over 25 µM, the IC50 [2] was over 25 µM and the IC50 [3] was over 25 µM. The IC50 [4] was over 25 µM.

In the case of `O=C(Nc1ccccc1S)c1ccccc1`, the IC50 [1] is reported as over 25 µM, the IC50 [2] is reported as 7.2 µM and the IC50 [3] is reported as over 25 µM. For the same molecule, the IC50 [4] was over 25 µM.

With `O=C(Nc1ccccc1S)c1ccc(Cl)nc1` the IC50 [1] was 15.3 µM, the IC50 [2] was 8.9 µM and the IC50 [3] was over 25 µM. The IC50 [4] was over 25 µM.

For `COc1ccc(C2=N[C@@H](c3ccc(Cl)cc3)[C@@H](c3ccc(Cl)cc3)N2C(=O)N2CCNC(=O)C2)c(OC(C)C)c1`, the Activity (MCF7 [6]) was “Active”, the Activity (MCF7 [7]) was “Active” and the Activity (MCF7 [8]) was “Active”. For the same molecule, the Activity (IMR-32) was “Active” and the Activity (MCF7 [9]) was “Active”.

`O=C(Nc1ccccc1S)c1ccc(Cl)cc1` gave an IC50 [1] of 18.4 µM, an IC50 [2] of 3.4 µM and an IC50 [3] of over 25 µM. It also gave an IC50 [4] of over 25 µM.

`CC(C)C(=O)Nc1ccccc1OC(=O)C(C)C` showed an IC50 [1] of over 25 µM, an IC50 [2] of over 25 µM and an IC50 [3] of over 25 µM. For the same molecule, the IC50 [4] was over 25 µM.

Molecule `CC(C)C(=O)Nc1ccccc1O` has an IC50 [1] of over 25 µM, an IC50 [2] of over 25 µM and an IC50 [3] of over 25 µM. For the same molecule, the IC50 [4] was over 25 µM.
